Bioassay records from PubChem.
CAL PDZ FP-1 – CAL PDZ peptide-binding inhibitors, primary screen, biochemical, fluorescence polarization, Cer-tagged CAL PDZ, HTS; 330,000 tested, 0.02% active; purified CAL PDZ, TMR-peptide fluorescence polarization, 1 h; inhibition, % at 20 µM; AID 504414, 2011;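 active means highest replicate inhibition of at least 40%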
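Control set: unlabelled peptide and DMSO controls / Material: purified CerCALP PDZ construct / Timing: 1 h incubation at room temperature before polarization reading / Doses: 20 µM, one dose / Detection: fluorescence polarization (mP)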
NTR1 agonist – agonists of human NTR1, primary screen, imaging, U2OS cells, beta-arrestin-GFP, high content; Neurotensin receptor type 1 (Homo sapiens), P30989; NTR1-U2OS beta-arrestin-GFP spot imaging, agonist mode; activation, % at 20 µM; 330,000 tested, 0.17% active;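 active means activation at or above 40% of the spot to cytoplasm intensity ratio, with at least 20 cells analyzed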
PKA-R2B act – activators of PKA-R2B holoenzyme, primary screen, biochemical, fluorescence polarization, Cy5-IP20, human. cAMP-dependent protein kinase catalytic subunit beta (Homo sapiens) + cAMP-dependent …. PKA-R2B holoenzyme dissociation; R2B truncated from residue 108, S112A mutant; 0% DMSO only, 100% 113 µM cGMP. activation, % at 11.4 µM. 340,000 tested, 0.079% active. AID 504700, 2011;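 active means activation above a cutoff set at the mean over all compounds plus 3 SD, cut at about 18% in these data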;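 further: higher means more holoenzyme dissociation and a rise in polarization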
Target sequence (P31323 whole entry, looked up, other chains not shown, the tested form may be a part): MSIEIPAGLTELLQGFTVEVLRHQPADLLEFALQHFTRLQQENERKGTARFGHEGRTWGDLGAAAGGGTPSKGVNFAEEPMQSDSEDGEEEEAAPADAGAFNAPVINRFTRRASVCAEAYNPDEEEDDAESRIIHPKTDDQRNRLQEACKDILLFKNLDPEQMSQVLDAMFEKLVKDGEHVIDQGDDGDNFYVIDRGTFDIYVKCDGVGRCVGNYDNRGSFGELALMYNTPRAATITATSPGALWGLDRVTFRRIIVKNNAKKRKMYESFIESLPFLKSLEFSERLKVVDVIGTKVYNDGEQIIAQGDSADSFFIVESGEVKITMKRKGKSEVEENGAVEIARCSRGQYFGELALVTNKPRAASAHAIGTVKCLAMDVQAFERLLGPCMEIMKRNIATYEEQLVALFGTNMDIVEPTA
dFosB activator – activators of delta FosB homodimer, primary screen, biochemical, fluorescence polarization, TAMRA-CDK5 oligo, single point; purified delta FosB; percent of positive-control signal above neutral wells; activation, % at 25 µM; AID 493131, 2011; Protein FosB (Mus musculus), P13346; 340,000 tested, 0.99% active;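 active means mean activation above about 17%, with every replicate also reaching it, limit read from the data, passing the limit was not always enough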
PKA-R1A act – activators of PKA-R1A holoenzyme, primary screen, biochemical, fluorescence polarization, Cy5-IP20, bovine R1A, mouse PKAc; cAMP-dependent protein kinase type I-alpha regulatory subunit (Bos taurus) + …; PKA-R1A dissociation; scaled: DMSO 0%, 113 µM cGMP 100%; activation, % at 11.4 µM; 340,000 tested, 0.083% active;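 active means percent activation above the mean of all tested compounds plus 3 SD, cut at about 19% in these data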;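 further: higher means more PKAc released from R1A so a rise in polarization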
CAL PDZ FP-2 – untagged CAL PDZ binding inhibitors, primary screen, biochemical, fluorescence polarization, HTS; AID 602252, 2012; Golgi-associated PDZ and coiled-coil motif-containing protein (Homo sapiens), Q9HD26; inhibition, % at 24.9 µM; purified CAL PDZ, TMR-peptide fluorescence polarization, 1 h; 300,000 tested, 0.92% active;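 active means mean inhibition of at least 30% with at least half of replicates also reaching 30%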
Large screens that a line does not name were inactive. Only some compounds are listed: those with a hit (about 2% of all), similar ones and a draw of the others.

CN1CN=C(NS(=O)(=O)c2ccc([N+](=O)[O-])cc2)NC1	none
COc1ccc(CCNC(=O)C2CCN(S(=O)(=O)c3cccc4cccnc34)CC2)cc1OC	none
COc1ccc(S(=O)(=O)N(C(C)=O)c2ccc3oc(=O)sc3c2)cc1	CAL PDZ FP-2 89
Cc1ccc(C(=O)NCC(=O)NCc2cc(=O)n(C)c(=O)n2C)cc1C	CAL PDZ FP-2 44
COC(=O)c1ccc(Cn2cc([N+](=O)[O-])cn2)cc1	CAL PDZ FP-2 68
Cc1ccc(-c2nc(C#N)c(NCC3CCCO3)o2)cc1 (centres undefined)	none
CCCCNC(=S)N1CCN(c2ccccc2Cl)CC1	CAL PDZ FP-2 75
C[C@@H]1CN([C@H](C)CO)C(=O)c2c(c3ccccc3n2C)-c2ccccc2CO[C@H]1CN(C)S(=O)(=O)c1cn(C)cn1	none (no result: CAL PDZ FP-1, NTR1 agonist, dFosB activator, CAL PDZ FP-2)
Cc1cc(C(=O)NP(=O)(N2CCOCC2)N2CCOCC2)c(C)n1-c1ccc(N(C)C)cc1	CAL PDZ FP-2 88
O=C(COC(=O)c1ccc([N+](=O)[O-])s1)Nc1ncc(C(F)(F)F)cc1Cl	CAL PDZ FP-2 70.9
O=S(=O)(/N=C(/Nc1ccccn1)c1ccccc1)c1ccc(F)cc1	none
Cc1ccc(CN2CC(C(=O)NCCCSc3ccccc3)CC2=O)cc1 (centres undefined)	none
O=C(CCS(=O)(=O)c1ccccc1)Nc1ccc(-c2nc3ccccc3s2)cc1	dFosB activator inconclusive
COc1cc2nc(Nc3ccc(C)c(C)c3)nc(N)c2cc1OC	dFosB activator 105.4
Cc1cc(C(=O)NNS(=O)(=O)c2cc(C(=O)O)ccc2Cl)c(C)n1-c1ccccc1	CAL PDZ FP-2 38.6
COc1ccc(NS(=O)(=O)c2cc(NC(=O)Cc3n[nH]c(=O)c4ccccc34)ccc2OC)cc1	CAL PDZ FP-2 51 (no result: NTR1 agonist)
CC1(C)c2ccccc2N2CC(=O)N(CC(N)=O)C21C (centres undefined)	dFosB activator 39.9
CCN1CCN(S(=O)(=O)c2ccc(Cl)c(C(=O)Oc3ccc(CC(=O)OC)cc3)c2)CC1	CAL PDZ FP-2 80.3 (no result: NTR1 agonist)
Cc1ccc(O)c(C(=O)c2cnn(C(=O)COc3ccccc3C#N)c2)c1	none (no result: CAL PDZ FP-1, PKA-R2B act, dFosB activator, PKA-R1A act, CAL PDZ FP-2)
O=C(CSc1nnc(CNC(=O)c2cccs2)o1)Nc1ccc(Cl)cc1	none
S=c1nc(NCc2ccc3c(c2)OCO3)c2ccccc2[nH]1	none
C=CC(=O)NCc1ccc(-c2csnn2)cc1	CAL PDZ FP-2 56.7
O=C1c2[nH]c3ccccc3c2CC1N1C(=O)c2ccccc2C1=O (centres undefined)	none (no result: CAL PDZ FP-1, NTR1 agonist, dFosB activator, CAL PDZ FP-2)
COc1cc(C(=O)NCc2nnc(SCC(=O)Nc3c(C)cc(C)cc3C)o2)cc(OC)c1OC	CAL PDZ FP-2 60
CSc1nc(NCCOCCO)c2sc3nc(-c4ccco4)c4c(c3c2n1)CCC4	CAL PDZ FP-2 65.9
CC(OC(=O)Cn1[nH]c(=O)c2ccccc2c1=O)C(=O)NC1(C#N)CCCCC1 (centres undefined)	none
O=C(Nc1ccc(F)cc1)C1CCCN1S(=O)(=O)c1cccc2nsnc12 (centres undefined)	CAL PDZ FP-2 128.2
CC1CC(C)CN(C(=O)C2CCN(C(=O)Nc3ccccc3)CC2)C1 (centres undefined)	none
O=C(Nc1ccc(F)cc1F)C1CCCN1S(=O)(=O)c1cccc2nsnc12 (centres undefined)	none
COc1cc(/C=C2\SC(=S)N(NC(=O)c3ccc(O)cc3)C2=O)ccc1O	dFosB activator 28
